{"data": "Assay results of several laboratories"}
{"Compound": "COc1ccc(C[C@@H]2NC(=O)[C@H]([C@@H](C)O)NC(=O)[C@@H]3[C@@H]4CCN3C(=O)[C@@H]3Cc5cn(c6ccc(F)cc56)CCCCCCN(Cc5ccc(cc5)CCNC(=O)[C@]5(C)CCCN5C2=O)C(=O)CCC(=O)N[C@@H](C)C(=O)N[C@H](CNC(=O)CCCCC[N+](C)(C)C)C(=O)N[C@@H](Cc2cccc(c2)CNC(=O)CO4)C(=O)N3)cc1", "system": "human, plasma", "setting": "oral, 200 mg, single dose, healthy volunteers", "endpoint": "AUC(0-inf)", "result": "0.556 µM·h"}
{"Compound": "O=C1[O][Pt]2([NH][C@@H]3CCCC[C@H]3[NH]2)[O]C1=O (relative stereo)", "system": "cynomolgus monkey, plasma", "setting": "oral, 10 mg/kg", "endpoint": "Tmax", "result": "2 h"}
{"Compound": "Cc1c(P(=S)(c2ccccc2)c2ccccc2)n2ccccc2[n+]1C/C=C/c1ccccc1", "system": "mouse, brain", "setting": "intraperitoneal, 10 mg/kg", "endpoint": "tissue/plasma ratio", "result": 0.33}
{"Compound": "N=c1c2c(-c3ccccc3)c(-c3ccccc3)n(Cc3ccccc3)c2ncn1[C@H]1CC[C@H](O)CC1", "system": "male cynomolgus monkey, plasma", "setting": "oral, 1 mg/kg, single dose", "endpoint": "Tmax", "result": "~15 h"}
{"Compound": "c1cc([C@H]2CC[C@]3(CC2)OO[C@]2(O3)C3CC4CC(C3)CC2C4)ccc1OCCN1CCOCC1", "system": "human, plasma", "setting": "oral, 400 mg, patients", "endpoint": "AUC(0-inf)", "result": "6450 ng·h/mL"}
{"Compound": "N=C(N)NCCC[C@@H](NC(=O)[C@@H](N)Cc1ccccc1)C(=O)N[C@@H](Cc1ccccc1)C(=O)N[C@@H](CCCCN)C(N)=O", "system": "human, plasma", "setting": "subcutaneous, 5 mg, patients", "endpoint": "AUC(0-t)", "result": "861 ng·h/mL"}
{"Compound": "C=C(C)[C@@H]1CC[C@]2(NCCN3CCS(=O)(=O)CC3)CC[C@]3(C)[C@H](CC[C@@H]4[C@@]5(C)CC=C(C6=CC[C@@](COc7ncccc7C#N)(C(=O)O)CC6)C(C)(C)[C@@H]5CC[C@]43C)[C@@H]12", "system": "human, plasma", "setting": "oral, 100 mg, fed", "endpoint": "AUC(0-inf)", "result": "43600 ng·h/mL"}
{"Compound": "CC(=C/C=C/C(C)=C/C(=O)O)/C=C1\\CCCc2ccccc21", "system": "human, plasma", "setting": "oral, 5 mg, single dose, fasted, healthy volunteers", "endpoint": "AUC(0-inf)", "result": "193 ng·h/mL"}
